# Data published in ChEMBL document CHEMBL3872230, “Inhibition of the enzymes in the leukotriene and prostaglandin pathways in inflammation by 3-aryl isocoumarins” (Eur J Med Chem, 2016).
# Active and inactive are the calls of the source. The calls are words filed in the database; no cut-off is given here.
# T1: Prostaglandin E synthase (Homo sapiens) (UniProt O14684)
# T1 sequence (whole entry): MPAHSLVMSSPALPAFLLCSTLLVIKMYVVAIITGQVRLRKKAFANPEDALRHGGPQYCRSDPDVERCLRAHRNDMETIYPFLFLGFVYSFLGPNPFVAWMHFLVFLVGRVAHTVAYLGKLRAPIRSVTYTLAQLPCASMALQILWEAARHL
# T2: Polyunsaturated fatty acid 5-lipoxygenase (Homo sapiens, UniProt P09917)
# T2 sequence (P09917 whole entry): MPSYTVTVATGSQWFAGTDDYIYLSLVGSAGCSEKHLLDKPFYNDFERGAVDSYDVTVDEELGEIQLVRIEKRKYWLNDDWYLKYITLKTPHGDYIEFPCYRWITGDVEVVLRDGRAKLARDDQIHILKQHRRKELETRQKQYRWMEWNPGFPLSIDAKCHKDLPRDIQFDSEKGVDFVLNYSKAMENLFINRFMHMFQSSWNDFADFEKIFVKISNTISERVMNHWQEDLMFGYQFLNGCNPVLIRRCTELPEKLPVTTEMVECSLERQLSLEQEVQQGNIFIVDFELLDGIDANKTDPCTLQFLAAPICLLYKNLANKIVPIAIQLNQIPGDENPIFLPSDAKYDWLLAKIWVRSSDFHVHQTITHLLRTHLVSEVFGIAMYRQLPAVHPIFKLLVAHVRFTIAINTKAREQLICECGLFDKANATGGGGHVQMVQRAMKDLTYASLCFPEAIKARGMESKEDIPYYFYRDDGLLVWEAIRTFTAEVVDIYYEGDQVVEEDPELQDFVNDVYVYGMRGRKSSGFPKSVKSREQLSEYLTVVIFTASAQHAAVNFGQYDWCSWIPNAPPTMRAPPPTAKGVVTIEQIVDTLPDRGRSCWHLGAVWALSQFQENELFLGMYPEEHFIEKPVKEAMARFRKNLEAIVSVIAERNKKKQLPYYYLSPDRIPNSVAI
# T3: Polyunsaturated fatty acid 5-lipoxygenase (Homo sapiens) (UniProt P09917)
# T3 sequence (whole entry): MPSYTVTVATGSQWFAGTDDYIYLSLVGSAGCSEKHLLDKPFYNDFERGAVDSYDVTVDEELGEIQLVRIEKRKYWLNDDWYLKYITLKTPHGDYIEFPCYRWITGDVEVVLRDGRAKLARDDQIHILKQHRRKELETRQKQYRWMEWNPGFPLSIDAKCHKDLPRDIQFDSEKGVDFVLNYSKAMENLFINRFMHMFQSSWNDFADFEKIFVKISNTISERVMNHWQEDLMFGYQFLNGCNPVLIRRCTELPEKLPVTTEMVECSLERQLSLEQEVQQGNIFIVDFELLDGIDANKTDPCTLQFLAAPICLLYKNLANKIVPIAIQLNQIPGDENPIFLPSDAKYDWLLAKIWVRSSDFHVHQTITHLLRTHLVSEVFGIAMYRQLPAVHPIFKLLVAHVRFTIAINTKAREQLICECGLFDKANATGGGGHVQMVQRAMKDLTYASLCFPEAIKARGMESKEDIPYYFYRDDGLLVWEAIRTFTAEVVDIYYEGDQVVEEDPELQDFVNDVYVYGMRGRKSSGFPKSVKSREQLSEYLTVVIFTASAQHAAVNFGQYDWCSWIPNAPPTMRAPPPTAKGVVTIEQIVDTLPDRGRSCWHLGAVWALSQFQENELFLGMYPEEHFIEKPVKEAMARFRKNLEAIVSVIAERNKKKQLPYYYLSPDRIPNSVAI
# T4: Prostaglandin E synthase (Homo sapiens, UniProt O14684)
# T4 sequence (O14684 whole entry): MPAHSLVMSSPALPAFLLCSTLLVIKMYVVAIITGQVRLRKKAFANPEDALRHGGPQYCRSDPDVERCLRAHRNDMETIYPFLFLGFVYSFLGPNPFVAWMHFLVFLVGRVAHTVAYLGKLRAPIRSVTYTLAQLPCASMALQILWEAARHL
# Key:
# [1] = biological target: T1, Prostaglandin E synthase (Homo sapiens); assay: Inhibition of mPGES1 in human HeLa cells assessed as reduction in TNF-alpha induced PGE2 production at 50 uM preincubated for 2 hrs followed by TNF-alpha addition for 24 hrs by ELISA; assay type: cell-based
# Outline: (§1)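 Read-out was PGE2 released into the HeLa culture supernatant, measured with an ELISA kit.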
# [2] = Antioxidant activity assessed as DPPH radical scavenging activity at 50 uM after 30 mins; assay type: functional
# [3] = biological target: T2, Polyunsaturated fatty acid 5-lipoxygenase; assay: Inhibition of human recombinant 5-LOX expressed in Escherichia coli BL21 assessed as decrease in 5-HPETE production preincubated with enzyme followed by arachidonic acid substrate addition by UV-vis spectrophotometry
# [4] = biological target: T3, Polyunsaturated fatty acid 5-lipoxygenase (Homo sapiens); assay: Inhibition of human recombinant 5-LOX expressed in Escherichia coli BL21 assessed as decrease in 5-HPETE production at 50 uM preincubated with enzyme followed by arachidonic acid substrate addition by UV-vis spectrophotometry
# [5] = Cytotoxicity against human HeLa cells assessed as cell proliferation at 50 uM after 24 hrs by MTT assay; assay type: toxicity, cell-based; details: read-out: Activity
# [6] = system: HeLa; assay: Increase in NFkappaB mRNA expression in human HeLa cells at 50 uM by RT-PCR method relative to control; assay type: functional
# Outline: (§2)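 Real-time PCR on treated HeLa cells. mRNA levels were normalized to untreated cells and to β-actin, and significance was assessed by 2-way ANOVA.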
# [7] = system: HeLa; assay: Inhibition of mPGES1 mRNA expression in human HeLa cells at 50 uM by RT-PCR method; assay type: functional, cell-based; outline: as §2
# [8] = biological target: T5, Prostaglandin E synthase/G/H synthase 2 (Homo sapiens) (UniProt P35354+O14684); assay: Inhibition of COX-2/mPGES1 in human HeLa cells assessed as reduction in TNF-alpha induced PGE2 production at 50 uM preincubated for 15 mins followed by arachidonic acid addition for 15 mins by ELISA; assay type: cell-based
# T5 sequence (P35354 whole entry, looked up, one chain of several): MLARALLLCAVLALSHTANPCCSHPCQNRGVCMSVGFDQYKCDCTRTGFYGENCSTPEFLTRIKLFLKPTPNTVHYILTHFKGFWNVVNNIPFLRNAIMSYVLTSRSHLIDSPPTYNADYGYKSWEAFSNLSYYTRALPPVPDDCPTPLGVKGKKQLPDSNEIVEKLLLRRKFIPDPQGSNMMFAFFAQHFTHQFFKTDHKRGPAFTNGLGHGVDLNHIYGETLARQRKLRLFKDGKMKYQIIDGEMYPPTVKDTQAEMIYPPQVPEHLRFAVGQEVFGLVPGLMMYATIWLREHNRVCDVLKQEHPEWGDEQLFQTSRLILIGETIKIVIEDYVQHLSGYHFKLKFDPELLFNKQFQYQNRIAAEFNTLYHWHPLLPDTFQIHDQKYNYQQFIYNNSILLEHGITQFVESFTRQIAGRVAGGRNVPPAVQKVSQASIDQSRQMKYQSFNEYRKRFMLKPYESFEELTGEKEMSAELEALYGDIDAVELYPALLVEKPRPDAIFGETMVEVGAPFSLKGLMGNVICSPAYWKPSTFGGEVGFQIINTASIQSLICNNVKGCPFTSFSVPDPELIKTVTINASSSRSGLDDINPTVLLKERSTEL
# Outline: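 HeLa cells primed with TNF at 50 ng/ml to induce mPGES1, then exposed to compound for 15 min, then challenged with exogenous arachidonic acid for a further 15 min. PGE2 released into the culture supernatant was quantified by ELISA.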
# [9] = system: HeLa; assay: Increase in IFN-gamma mRNA expression in human HeLa cells at 50 uM by RT-PCR method relative to control; assay type: functional; outline: as §2
# [10] = system: HeLa; assay: Increase in TGF-beta3 mRNA expression in human HeLa cells at 50 uM by RT-PCR method relative to control; assay type: functional; outline: as §2
# [11] = biological target: T5, Prostaglandin E synthase/G/H synthase 2 (Homo sapiens); assay: Inhibition of COX-2/mPGES1 in human HeLa cells assessed as reduction in TNF-alpha induced PGE2 production at 50 uM after 15 mins followed by ELISA; assay type: cell-based
# Outline: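 TNF-treated HeLa cells were exposed to compound for 15 min without added arachidonic acid. PGE2 released into the culture supernatant was measured by ELISA.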
# [12] = system: HeLa; assay: Increase in IL-6 mRNA expression in human HeLa cells at 50 uM by RT-PCR method relative to control; assay type: functional; outline: as §2
# [13] = system: HeLa; assay: Inhibition of COX-2 mRNA expression in human HeLa cells at 50 uM by RT-PCR method; assay type: functional, cell-based; outline: as §2
# [14] = biological target: T4, Prostaglandin E synthase; assay: Inhibition of mPGES1 in human HeLa cells assessed as reduction in TNF-alpha induced PGE2 production preincubated for 2 hrs followed by TNF-alpha addition for 24 hrs by ELISA; assay type: cell-based; outline: as §1
# [15] = biological target: T3, Polyunsaturated fatty acid 5-lipoxygenase (Homo sapiens); details: 10 uM
# [16] = substrate: COc1cc(-c2cc3cccc(O)c3c(=O)o2)cc(OC)c1OC; details: Homo sapiens; 10 uM
# [17] = substrate: O=c1oc(-c2ccc(O)c(O)c2)cc2ccccc12; details: Homo sapiens; 10 uM
# [18] = substrate: O=c1oc(-c2ccc(O)c(O)c2)cc2ccccc12; details: Homo sapiens; 50 uM
# [19] = substrate: COc1cc(-c2cc3cccc(O)c3c(=O)o2)cc(OC)c1OC; details: Homo sapiens; 30 uM
# [20] = substrate: COc1cc(-c2cc3cccc(O)c3c(=O)o2)cc(OC)c1OC; details: Homo sapiens; 10 uM; remark: listed apart in the source
# [21] = substrate: O=c1oc(-c2ccc(O)c(O)c2)cc2ccccc12; details: Homo sapiens; 10 uM; remark: listed apart in the source
# [22] = substrate: O=c1oc(-c2ccc(O)c(O)c2)cc2ccccc12; details: Homo sapiens; 50 uM; remark: listed apart in the source
# [23] = substrate: COc1cc(-c2cc3cccc(O)c3c(=O)o2)cc(OC)c1OC; details: Homo sapiens; 30 uM; remark: listed apart in the source
inhibition [1],IC50 [3],inhibition [4],Molecule,Activity [2],"viability at 24 h, 50 µM [5]",other results
73%,22.8 µM,78.8%,COc1cc(-c2cc3ccccc3c(=O)o2)ccc1O,47.8%,65%,–
74%,–,40.9%,O=c1oc(-c2ccc(O)c(O)c2)cc2cccc(O)c12 [THUNBERGINOL A],49%,68.7%,fold change (FC) [6]: 1; inhibition [7]: Active; inhibition [8]: 17%; fold change (FC) [9]: 9.6; fold change (FC) [10]: 1; inhibition [11]: 75%; fold change (FC) [12]: 1; inhibition [13]: Active
–,–,–,O=C1O[C@H]([C@@H](O)CO)C(O)=C1O,82.2%,–,–
73%,20.9 µM,72%,COc1cc(-c2cc3ccccc3c(=O)o2)cc(OC)c1OC,15.8%,75.7%,IC50 [14]: 9.3 µM
74%,–,36.4%,O=c1oc(-c2ccc(O)cc2)cc2cccc(O)c12,12.6%,70.6%,IC50 [14]: 7.1 µM
54%,–,49.2%,COc1cc(O)c2c(=O)oc(-c3ccccc3)cc2c1,16.6%,78.1%,–
78%,4.6 µM,84.1%,O=c1oc(-c2ccc(O)c(O)c2)cc2ccccc12,53 to 53.2%,78.7%,fold change (FC) [6]: 1; inhibition [7]: Active; inhibition [8]: 44%; fold change (FC) [9]: 5.6; fold change (FC) [10]: 1; inhibition [11]: 76%; fold change (FC) [12]: 1; inhibition [13]: Active
68%,12.4 µM,80 to 80.3%,COc1cc(-c2cc3cccc(O)c3c(=O)o2)cc(OC)c1OC,12 to 12.4%,80.2%,inhibition [15]: Active
–,–,–,"Polyunsaturated fatty acid 5-lipoxygenase (Homo sapiens), P09917 (protein) MPSYTVTVATGSQWFAGTDDYIYLSLVGSAGCSEKHLLDKPFYNDFERGAVDSYDVTVDEELGEIQLVRIEKRKYWLNDDWYLKYITLKTPHGDYIEFPCYRWITGDVEVVLRDGRAKLARDDQIHILKQHRRKELETRQKQYRWMEWNPGFPLSIDAKCHKDLPRDIQFDSEKGVDFVLNYSKAMENLFINRFMHMFQSSWNDFADFEKIFVKISNTISERVMNHWQEDLMFGYQFLNGCNPVLIRRCTELPEKLPVTTEMVECSLERQLSLEQEVQQGNIFIVDFELLDGIDANKTDPCTLQFLAAPICLLYKNLANKIVPIAIQLNQIPGDENPIFLPSDAKYDWLLAKIWVRSSDFHVHQTITHLLRTHLVSEVFGIAMYRQLPAVHPIFKLLVAHVRFTIAINTKAREQLICECGLFDKANATGGGGHVQMVQRAMKDLTYASLCFPEAIKARGMESKEDIPYYFYRDDGLLVWEAIRTFTAEVVDIYYEGDQVVEEDPELQDFVNDVYVYGMRGRKSSGFPKSVKSREQLSEYLTVVIFTASAQHAAVNFGQYDWCSWIPNAPPTMRAPPPTAKGVVTIEQIVDTLPDRGRSCWHLGAVWALSQFQENELFLGMYPEEHFIEKPVKEAMARFRKNLEAIVSVIAERNKKKQLPYYYLSPDRIPNSVAI",–,–,Km [16]: 1.2 µM; Km [17]: 1.38 µM; Vmax [18]: 0.64 nmol/min; Km [19]: 1.45 µM; Vmax [20]: 0.83 nmol/min; Vmax [21]: 0.93 nmol/min; Km [22]: 1.17 µM; Vmax [23]: 0.93 nmol/min
